Values joined by “and” are separate entries in the source; they are usually repeats but may differ in a detail not shown here. Equal values may be shown once.
Each compound was assayed against Endothelial PAS domain-containing protein 1 (Homo sapiens) (UniProt Q99814) (assay: HIF reporter inhibition across pancreatic and renal lines – cell-based, luminescence, MIAPaCa-2, 786-0, panel, SAR follow-up (AID 652011)). Details: MIAPaCa-2/PANC HIF reporter, luciferase luminescence, desferoxamine, overnight, HIF2a PANC, run 2; at 99 µM (top of the series).
Endothelial PAS domain-containing protein 1 (Homo sapiens), sequence (Q99814 whole entry, looked up, the tested form may be a part): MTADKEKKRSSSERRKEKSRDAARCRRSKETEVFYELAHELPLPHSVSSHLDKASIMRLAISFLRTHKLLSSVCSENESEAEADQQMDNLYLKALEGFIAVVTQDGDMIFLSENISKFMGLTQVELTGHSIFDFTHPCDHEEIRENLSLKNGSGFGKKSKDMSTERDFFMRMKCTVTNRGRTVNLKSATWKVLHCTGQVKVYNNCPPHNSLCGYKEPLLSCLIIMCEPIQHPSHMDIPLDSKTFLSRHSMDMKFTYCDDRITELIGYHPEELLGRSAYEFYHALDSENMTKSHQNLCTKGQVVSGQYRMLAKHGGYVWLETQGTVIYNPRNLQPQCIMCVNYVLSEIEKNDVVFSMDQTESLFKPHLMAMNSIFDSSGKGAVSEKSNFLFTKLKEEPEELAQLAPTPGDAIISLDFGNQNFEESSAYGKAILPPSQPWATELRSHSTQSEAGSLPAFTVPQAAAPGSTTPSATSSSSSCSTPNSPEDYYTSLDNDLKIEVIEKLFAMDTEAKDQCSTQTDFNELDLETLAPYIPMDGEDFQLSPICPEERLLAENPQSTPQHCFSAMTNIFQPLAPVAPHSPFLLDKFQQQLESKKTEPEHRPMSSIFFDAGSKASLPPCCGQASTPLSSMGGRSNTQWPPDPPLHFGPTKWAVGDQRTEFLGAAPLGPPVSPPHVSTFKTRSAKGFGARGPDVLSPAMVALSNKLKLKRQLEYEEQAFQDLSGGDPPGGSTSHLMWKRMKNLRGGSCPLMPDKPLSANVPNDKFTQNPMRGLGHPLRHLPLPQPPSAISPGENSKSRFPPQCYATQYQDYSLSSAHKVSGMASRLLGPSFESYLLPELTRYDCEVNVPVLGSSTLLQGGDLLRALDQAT
Procedure, shortened: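 Detection: luminescence, One-Glo; Reagent: desferoxamine; Incubation: overnight seeding and compound exposure, 37 °C, 5% CO2, 10-min detection.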
With `C=CCNC(=O)CCc1nc(-c2ccc(C(C)(C)C)cc2)no1` the inhibition was 82%.
`O=C(CCc1nc(-c2ccccc2)no1)NC1CC1` was tested, and the inhibition was 56.6%.
Compound `CC(C)(C)c1ccc(-c2noc(CCC(=O)NCC3CCCO3)n2)cc1` (stereo not given) has an inhibition of 16.7%.
`CCNC(=O)CCc1nc(-c2c(Cl)cccc2Cl)no1` showed an inhibition of 31.9%.
`CCNC(=O)CCc1nc(-c2ccc(C(C)(C)C)cc2)no1` was tested, and the inhibition was 84.7% and 55.9%.
`CCCCc1ccc(-c2noc(CCC(=O)NC)n2)cc1` gave an inhibition of -4.31%.
In the case of `CCNC(=O)CCc1nc(-c2cccc(C)c2)no1`, the inhibition is reported as -15.7%.
In the case of `CCOc1ccc(-c2noc(CCC(=O)NC)n2)cc1`, the inhibition is reported as 112%.
With `CC(C)(C)NC(=O)CCc1nc(-c2ccccc2)no1` the inhibition was -18.9%.
Work on `CC(C)(C)c1ccc(-c2noc(CCC(=O)Nc3ccccc3)n2)cc1` yielded an inhibition of 128%.
Work on `CC(C)(C)c1ccc(-c2noc(CCC(=O)O)n2)cc1` yielded an inhibition of 124%.
Compound `CC(C)(C)c1ccc(-c2noc(CCC(=O)Nc3cccnc3)n2)cc1` has an inhibition of 126%.
`CCNC(=O)CCc1nc(-c2ccc(C(C)C)cc2)no1` gave an inhibition of -41.3%.
`CCC(C)NC(=O)CCc1nc(-c2ccccc2)no1` (stereo not given) was tested, and the inhibition was -3.82%.
`CC(C)CNC(=O)CCc1nc(-c2ccc(C(C)(C)C)cc2)no1` was tested, and the inhibition was 65.5%.
For `CCc1ccc(-c2noc(CCC(=O)NC(C)(C)C)n2)cc1`, the inhibition was -22.9%.
With `CNC(=O)CCc1nc(-c2ccc(C(C)C)cc2)no1` the inhibition was 8.04%.
`CC(C)c1ccc(-c2noc(CCC(=O)NC3CC3)n2)cc1` showed an inhibition of 26.7%.
`CN(C)C(=O)CCc1nc(-c2ccc(C(C)(C)C)cc2)no1` was tested, and the inhibition was 42.5% and -5.18%.
`CCNC(=O)CCc1nc(-c2ccc(OCC)cc2)no1` was tested, and the inhibition was -15.1%.
`CCOc1ccccc1NC(=O)CCc1nc(-c2ccc(C(C)(C)C)cc2)no1` showed an inhibition of 112%.
Work on `COC(=O)CCc1nc(-c2ccc(C(C)(C)C)cc2)no1` yielded an inhibition of 128%.
Compound `CC(C)(C)c1ccc(-c2noc(CCC(=O)Nc3cccc([N+](=O)[O-])c3)n2)cc1` has an inhibition of 86.3%.
For `CCNC(=O)CCc1nc(-c2ccccc2C)no1`, the inhibition was -1.15%.
With `CCCCc1ccc(-c2noc(CCC(=O)NCC)n2)cc1` the inhibition was 9.61%.
Compound `CC(C)(C)c1ccc(-c2noc(CCC(=O)NC3CCC3)n2)cc1` has an inhibition of 90.3%.
`CCNC(=O)CCc1nc(-c2ccccc2)no1` gave an inhibition of 13%.
Compound `CC(C)(C)c1ccc(-c2noc(CCC(=O)N3CCOCC3)n2)cc1` has an inhibition of 32.4%.
For `CC(C)(C)NC(=O)CCc1nc(-c2ccc(C(C)(C)C)cc2)no1`, the inhibition was 102%.
Compound `CCc1ccc(-c2noc(CCC(=O)NC)n2)cc1` has an inhibition of -49.2%.

Source: PubChem BioAssay AID652011 (Sanford-Burnham Center for Chemical Genomics, 2013)
